# Results published in ChEMBL document CHEMBL1150818, “Antimalarial, antiviral, and antitoxoplasmosis norsesterterpene peroxide acids from the Red Sea sponge Diacarnus erythraeanus” (J Nat Prod, 2001).
# Tests used:
# [1] = test system: Plasmodium falciparum; assay: Antimalarial activity against Plasmodium falciparum D6 at 80 ug/mL; type: functional, organism-based
# [2] = test system: Vero; assay: Cytotoxicity against african green monkey Vero cells; type: cell-based; conditions: Chlorocebus sabaeus
# Summary of the method: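 Cytotoxicity taken from the same HSV-1 plaque cultures: concentration causing half-maximal loss of uninfected Vero cells from the monolayer surrounding plaques.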
# [3] = test system: Human alphaherpesvirus 1; assay: Antiviral activity against HSV1 infected african green monkey Vero cells assessed as inhibition of viral-induced cytopathic effect; type: functional; conditions: Human alphaherpesvirus 1, Vero; read-out: ED50 (the source's name)
# Summary of the method: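 Simplified plaque reduction assay: serial dilutions of test compounds with herpes simplex type 1 virus in Vero African green monkey kidney cell cultures in 96-well trays.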
# [4] = test system: Plasmodium falciparum; assay: Antimalarial activity against Plasmodium falciparum W2 at 80 ug/mL; type: functional, organism-based
# [5] = test system: Toxoplasma gondii; assay: Antiparasitic activity against Toxoplasma gondii infected in mouse L929 cells at 0.1 uM after 48 hrs by [3H]uracil incorporation assay relative to control; type: functional
# [6] = test system: Plasmodium falciparum; assay: Antimalarial activity against Plasmodium falciparum W2; type: functional, organism-based
# [7] = test system: Toxoplasma gondii; assay: Antiparasitic activity against Toxoplasma gondii infected in HFF cells at 1 uM after 24 hrs by [3H]uracil incorporation assay relative to control; type: functional
# [8] = test system: HFF; assay: Toxicity against HFF cells at 1 uM after 48 hrs by MTT assay relative to control; type: cell-based; conditions: human
# Summary of the method: (§1)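 Host-cell toxicity for HFF and L929 cells determined by MTT cell proliferation assay; expressed as percent of control.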
# [9] = test system: Toxoplasma gondii; assay: Antiparasitic activity against Toxoplasma gondii infected in mouse L929 cells at 1 uM after 48 hrs by [3H]uracil incorporation assay relative to control; type: functional
# [10] = test system: Toxoplasma gondii; assay: Antiparasitic activity against Toxoplasma gondii infected in HFF cells at 1 uM after 48 hrs by [3H]uracil incorporation assay relative to control; type: functional
# [11] = test system: Toxoplasma gondii; assay: Antiparasitic activity against Toxoplasma gondii infected in HFF cells at 0.1 uM after 24 hrs by [3H]uracil incorporation assay relative to control; type: functional
# [12] = test system: L929; assay: Toxicity against mouse L929 cells at 0.10 uM after 24 hrs by MTT assay relative to control; type: cell-based; conditions: l929, 24 h, 0.1 µM; summary of the method: as §1
# [13] = test system: L929; assay: Toxicity against mouse L929 cells at 0.010 uM after 24 hrs by MTT assay relative to control; type: cell-based; conditions: l929, 24 h, 0.01 µM; summary of the method: as §1
# [14] = test system: HFF; assay: Toxicity against HFF cells at 0.10 uM after 24 hrs by MTT assay relative to control; type: cell-based; conditions: human, 0.1 µM; summary of the method: as §1
# [15] = test system: Toxoplasma gondii; assay: Antiparasitic activity against Toxoplasma gondii infected in mouse L929 cells at 0.01 uM after 24 hrs by [3H]uracil incorporation assay relative to control; type: functional
# [16] = test system: L929; assay: Toxicity against mouse L929 cells at 10 uM after 48 hrs by MTT assay relative to control; type: cell-based; conditions: l929, 48 h; summary of the method: as §1
# [17] = test system: L929; assay: Toxicity against mouse L929 cells at 0.010 uM after 48 hrs by MTT assay relative to control; type: cell-based; conditions: l929, 48 h, 0.01 µM; summary of the method: as §1
# [18] = test system: HFF; assay: Toxicity against HFF cells at 0.010 uM after 24 hrs by MTT assay relative to control; type: cell-based; conditions: human, 0.01 µM; summary of the method: as §1
# [19] = test system: Toxoplasma gondii; assay: Antiparasitic activity against Toxoplasma gondii infected in HFF cells at 0.1 uM after 48 hrs by [3H]uracil incorporation assay relative to control; type: functional
# [20] = test system: L929; assay: Toxicity against mouse L929 cells at 1 uM after 24 hrs by MTT assay relative to control; type: cell-based; conditions: l929, 24 h; summary of the method: as §1
# [21] = test system: HFF; assay: Toxicity against HFF cells at 1 uM after 24 hrs by MTT assay relative to control; type: cell-based; conditions: human; summary of the method: as §1
# [22] = Selectivity index, ratio of IC50 for african green monkey (Cercopithecus aethiops) Vero cells to IC50 for Plasmodium falciparum W2; type: toxicity, cell-based; conditions: read-out: Ratio IC50
# [23] = test system: HFF; assay: Toxicity against HFF cells at 0.10 uM after 48 hrs by MTT assay relative to control; type: cell-based; conditions: human, 0.1 µM; summary of the method: as §1
# [24] = test system: Toxoplasma gondii; assay: Antiparasitic activity against Toxoplasma gondii infected in mouse L929 cells at 0.1 uM after 24 hrs by [3H]uracil incorporation assay relative to control; type: functional
# [25] = test system: Plasmodium falciparum; assay: Antimalarial activity against Plasmodium falciparum D6; type: functional, organism-based
# [26] = test system: Toxoplasma gondii; assay: Antiparasitic activity against Toxoplasma gondii infected in HFF cells at 0.01 uM after 24 hrs by [3H]uracil incorporation assay relative to control; type: functional
# [27] = test system: Toxoplasma gondii; assay: Antiparasitic activity against Toxoplasma gondii infected in HFF cells at 10 uM after 24 hrs by [3H]uracil incorporation assay relative to control; type: functional
# [28] = test system: Toxoplasma gondii; assay: Antiparasitic activity against Toxoplasma gondii infected in HFF cells at 10 uM after 48 hrs by [3H]uracil incorporation assay relative to control; type: functional
# [29] = test system: Toxoplasma gondii; assay: Antiparasitic activity against Toxoplasma gondii infected in mouse L929 cells at 10 uM after 24 hrs by [3H]uracil incorporation assay relative to control; type: functional
# [30] = Selectivity index, ratio of IC50 for african green monkey (Cercopithecus aethiops) Vero cells to IC50 for Plasmodium falciparum D6; type: toxicity, cell-based; conditions: read-out: Ratio IC50
# [31] = test system: Toxoplasma gondii; assay: Antiparasitic activity against Toxoplasma gondii infected in HFF cells at 0.01 uM after 48 hrs by [3H]uracil incorporation assay relative to control; type: functional
# [32] = test system: L929; assay: Toxicity against mouse L929 cells at 1 uM after 48 hrs by MTT assay relative to control; type: cell-based; conditions: l929, 48 h; summary of the method: as §1
# [33] = test system: HFF; assay: Toxicity against HFF cells at 0.010 uM after 48 hrs by MTT assay relative to control; type: cell-based; conditions: human, 0.01 µM; summary of the method: as §1
# [34] = test system: HFF; assay: Toxicity against HFF cells at 10 uM after 48 hrs by MTT assay relative to control; type: cell-based; conditions: human; summary of the method: as §1
# [35] = test system: Toxoplasma gondii; assay: Antiparasitic activity against Toxoplasma gondii infected in mouse L929 cells at 1 uM after 24 hrs by [3H]uracil incorporation assay relative to control; type: functional
# [36] = test system: Toxoplasma gondii; assay: Antiparasitic activity against Toxoplasma gondii infected in mouse L929 cells at 0.01 uM after 48 hrs by [3H]uracil incorporation assay relative to control; type: functional
# [37] = test system: L929; assay: Toxicity against mouse L929 cells at 0.10 uM after 48 hrs by MTT assay relative to control; type: cell-based; conditions: l929, 48 h, 0.1 µM; summary of the method: as §1
# [38] = test system: HFF; assay: Toxicity against HFF cells at 10 uM after 24 hrs by MTT assay relative to control; type: cell-based; conditions: human; summary of the method: as §1
# [39] = test system: L929; assay: Toxicity against mouse L929 cells at 10 uM after 24 hrs by MTT assay relative to control; type: cell-based; conditions: l929, 24 h; summary of the method: as §1
# [40] = test system: Toxoplasma gondii; assay: Antiparasitic activity against Toxoplasma gondii infected in mouse L929 cells at 10 uM after 48 hrs by [3H]uracil incorporation assay relative to control; type: functional
Structure (SMILES),IC50 [2] [mg/L],EC50 [3] [mg/L],Activity [5] [%],IC50 [6] [mg/L],Activity [7] [%],Activity [8] [%],Activity [9] [%],Activity [10] [%],Activity [11] [%],Activity [12] [%],Activity [13] [%],Activity [14] [%],Activity [15] [%],Activity [16] [%],Activity [17] [%],Activity [18] [%],Activity [19] [%],Activity [20] [%],Activity [21] [%],IC50 [25] [mg/L],other results
CC(=O)CCCC(C)(C)C(=O)CC/C(C)=C/CC[C@@]1(C)CC[C@H]([C@H](C)C(=O)O)OO1 [AIKUPIKOXIDE A],60,30,,,,,,,,,,,,,,,,,,,IC50 [1]: Not Active; IC50 [4]: Not Active
CC1=C(CC/C(C)=C/CC[C@@]2(C)CC[C@@H]([C@@H](C)C(=O)O)OO2)C(C)(C)CCC1 [MUQUBILIN],30,7.5,46.3,> 4.76,86.18,85.93,96.77,87.94,84,0,0,7.15,33.85,94.9,0,0,62.88,66.3,86.15,2.9,selectivity ratio [22]: > 1; Activity [23]: 0.94%; Activity [24]: 58.35%; Activity [26]: 3.16%; Activity [27]: 91.72%; Activity [28]: 100%; Activity [29]: 87.84%; selectivity ratio [30]: > 1.6; Activity [31]: 0%; Activity [32]: 83.36%; Activity [33]: 0%; Activity [34]: 84.73%; Activity [35]: 84.03%; Activity [36]: 0%; Activity [37]: 0%; Activity [38]: 85.85%; Activity [39]: 93%; Activity [40]: 100%
C=C1CCC[C@H]2[C@](C)(CC[C@]3(C)CC[C@H]([C@@H](C)C(=O)O)OO3)[C@@H](C)CC[C@]12C [SIGMOSCEPTRELLIN A],,,,0.42,,,,,,,,,,,,,,,,0.47,
C=C1CCC[C@@H]2[C@@H](CC[C@@]3(C)CC[C@H]([C@H](C)C(=O)O)OO3)[C@H](C)CC[C@@]12C [SIGMOSCEPTRELLIN B],2.5,,35.17,3.4,96.49,64.37,98.82,100,84.72,0,0,0,0,91.05,0,0,98.32,60.48,86.81,1.2,selectivity ratio [22]: > 1; Activity [23]: 5.56%; Activity [24]: 18.61%; Activity [26]: 0%; Activity [27]: 94.91%; Activity [28]: 100%; Activity [29]: 96.62%; selectivity ratio [30]: > 2.7; Activity [31]: 37.57%; Activity [32]: 91.21%; Activity [33]: 0%; Activity [34]: 94.65%; Activity [35]: 91.88%; Activity [36]: 24.15%; Activity [37]: 0%; Activity [38]: 87.41%; Activity [39]: 92.96%; Activity [40]: 100%
